Reference: ChEMBL document CHEMBL4007453, “Identification of Non-Nucleoside Inhibitors of the Respiratory Syncytial Virus Polymerase Complex” (J Med Chem, 2017)
Values after ≈ are worked out from the molar mass of the structure shown. Values joined by “and” are separate entries in the source; they are usually repeats but may differ in a detail not shown here. Equal values may be shown once.

How the values were obtained:
Liver [1] = assay: Half life in mouse liver microsomes at 1 uM by LC-MS analysis; format: ADME, microsome
How it was run: (§1)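 Test article at 1 µM final was incubated in triplicate at 37°C with shaking (150 rpm) with mouse or human liver S9 or microsomes (0.5 mg total protein), with Phase I oxidation and Phase II glucuronidation cofactors. Cofactor-free and microsome-free controls were run, sampled only at 0 and 120 min. Other sampling was at 0, 15, 30, 60 and 120 min into organic internal standard solution.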

Liver [2] = assay: Half life in human liver microsomes at 1 uM by LC-MS analysis; format: ADME, microsome; how it was run: as §1
BEAS-2B = assay: Cytotoxicity against human BEAS2B cells after 48 hrs by PrestoBlue staining based fluorescence assay; format: cell-based
How it was run: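 Uninfected BEAS-2B cells were exposed to compound for 48 h at 37°C. PrestoBlue was added and incubated 90 min at 37°C, then fluorescence was read (ex 560 nm, em 590 nm). Cytotoxic was defined as metabolic activity <70% of vehicle control. Highest concentration assessed for cytotoxicity was 90 µM, and CC50 came from four-parameter variable slope regression.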

[3] = Selectivity index, ratio of CC50 for human BEAS2B cells to EC50 for inhibition of recombinant mkate-tagged-Respiratory syncytial virus-A2-L19F RNA-dependent RNA polymerase complex D489E mutant in human BEAS2B cells infected with Respiratory syncytial virus-A2-L19F; format: toxicity, cell-based; conditions: read-out: Ratio CC50/EC50
How it was run: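 SI is CC50/EC50 in BEAS-2B cells. EC50 came from reporter RSV dose-response, 3-fold dilutions, top 10 µM. […] Both values from four-parameter variable-slope regression.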

[4] = Inhibition of recombinant Respiratory syncytial virus-A2-L19F RNA-dependent RNA polymerase complex D489E mutant transfected with firefly luciferase gene at SMASh domain in human BEAS2B cells infected with Respiratory syncytial virus-A2-L19F assessed as reduction in viral replication measured after […] by bioluminescence assay; format: cell-based
How it was run: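 BEAS-2B cells (1.5×10^4/well) received 3-fold serial compound dilutions prepared in three repeats (top concentration 10 µM) and were infected with firefly-luciferase/SMASh reporter RSV-A2-L19F D489E (MOI 0.1). Luminescence was converted to % inhibition against four-replicate positive and negative controls per plate. EC50 came from four-parameter variable-slope regression.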

[5] = Aqueous solubility of the compound in phosphate buffered saline at pH 7.4 after 90 mins by laser nephelometric method; format: physicochemical
How it was run: (§2)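 Stocks of 30 mg/mL in DMSO were serially diluted in DMSO, then into buffer to final 300 down to 1.5 µg/mL at 1% final DMSO. Diluent was PBS for pH 7.4 and citrate buffer for pH 3 and 5. Plates stood 90 min at ambient temperature. Forward-scatter laser nephelometry gave the concentration at which precipitation began.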

[6] = Aqueous solubility of the compound in citrate buffer at pH 5 after 90 mins by laser nephelometric method; format: physicochemical; how it was run: as §2
[7] = Aqueous solubility of the compound in citrate buffer at pH 3 after 90 mins by laser nephelometric method; format: physicochemical; how it was run: as §2
Liver [8] = assay: Half life in mouse liver S9 fraction at 1 uM by LC-MS analysis; format: ADME, tissue-based; conditions: s9, 1 µM; how it was run: as §1
Plasma [9] = assay: Half life in mouse plasma at 1 uM by LC-MS analysis; format: ADME, cell-free
Plasma [10] = assay: Half life in human plasma at 1 uM by LC-MS analysis; format: ADME, cell-free
Liver [11] = assay: Half life in human liver S9 fraction at 1 uM by LC-MS analysis; format: ADME, tissue-based; conditions: s9, 1 µM; how it was run: as §1
[12] = Inhibition of recombinant mkate-tagged-Respiratory syncytial virus-A2-L19F RNA-dependent RNA polymerase D489E mutant in human BEAS2B cells infected with Respiratory syncytial virus-A2-L19F assessed as reduction in progeny release measured after 48 hrs postinfection by fluorescence assay based progeny virus yield-based dose-response assay; format: cell-based; conditions: BEAS-2B
How it was run: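 Cells in 12-well format infected with mKate-expressing recRSV-A2-L19F (MOI 0.05 particles/cell) in the presence of serial compound dilutions at 37°C. Cell-associated progeny harvested 48 h post-infection and released by one freeze/thaw cycle. Titres determined by TCID50 titration. Two repeats; EC50 derived by regression.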

[13] = tested on: Respiratory syncytial virus; assay: Inhibition of Respiratory syncytial virus-A2-L19F RNA-dependent RNA polymerase complex D489E mutant in human BEAS2B cells infected with Respiratory syncytial virus-A2-L19F by firefly luciferase reporter-based RSV minigenome assay; format: cell-based
Liver [14] = assay: Drug metabolism in mouse liver microsomes assessed as 5-(3-Methylfuran-2-carbonyl)-5,6,7,8-tetrahydro-4H-pyrazolo-[1,5-a][1,4]diazepine-2-carboxylic Acid formation at 1 uM by LC-MS analysis; format: ADME, microsome
Liver [15] = assay: Half life in mouse liver microsomes at 1 uM in presence of NADPH by LC-MS analysis; format: ADME, microsome; how it was run: as §1
Liver [16] = assay: Half life in mouse liver microsomes at 1 uM in absence of NADPH by LC-MS analysis; format: ADME, microsome; how it was run: as §1
[17] = tested on: Respiratory syncytial virus; assay: Inhibition of recombinant mkate-tagged-Respiratory syncytial virus-A2-L19F RNA-dependent RNA polymerase complex D489E mutant in human BEAS2B cells infected with Respiratory syncytial virus-A2-L19F assessed as reduction in RSV-N mRNA level measured after 20 hrs by RT-qPCR analysis; format: cell-based
How it was run: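 Cells infected with mKate recRSV-A2-L19F (MOI 3 particles/cell) and exposed to compound at 0.1–10 µM, or DMSO, at 37°C for 20 h. RT-qPCR of RSV N mRNA, with melt-curve check. ΔΔCT calculated against GAPDH and normalised to DMSO controls. Three independent experiments, each in duplicate; mean ± SD.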

[18] = tested on: Vesicular stomatitis virus; assay: Antiviral activity against Vesicular stomatitis virus assessed as reduction in viral replication measured after […] by bioluminescence assay; format: functional
[19] = Antiviral activity against influenza A virus (A/WSN/1933(H1N1)) infected in MDCK cells assessed as reduction in viral replication measured after […] by bioluminescence assay; format: functional, cell-based
[20] = Retention time of the compound at 80 uM by LC-MS analysis
Liver [21] = assay: Stability in mouse liver microsomes at 1 uM in absence of NADPH after 2 hrs by LC-MS analysis; format: ADME, microsome; how it was run: as §1
Liver [22] = assay: Drug metabolism in mouse liver microsomes assessed as metabolite M1 formation at 80 uM after 2 hrs by LC-MS analysis; format: ADME, microsome
How it was run: (§3)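 Metabolite identification used 80 µM test article incubated in triplicate with mouse liver microsomes (0.5 mg total protein) plus Phase I oxidation and Phase II glucuronidation cofactors, at 37°C with shaking at 150 rpm. Aliquots were taken at 0, 15, 30, 60 and 120 min and mixed with organic internal standard solution.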

Liver [23] = assay: Drug metabolism in mouse liver microsomes assessed as metabolite M2 formation at 80 uM after 2 hrs by LC-MS analysis; format: ADME, microsome; how it was run: as §3
Liver [24] = assay: Drug metabolism in mouse liver microsomes assessed as metabolite M3 formation at 80 uM after 2 hrs by LC-MS analysis; format: ADME, microsome; how it was run: as §3
Liver [25] = assay: Drug metabolism in mouse liver microsomes assessed as metabolite M4 formation at 80 uM after 2 hrs by LC-MS analysis; format: ADME, microsome; how it was run: as §3
Liver [26] = assay: Drug level in mouse liver microsomes treated with at 1 uM GRP-74915 by LC-MS analysis; format: ADME, microsome
[27] = human respiratory syncytial virus, A2-L19F, BEAS-2B, 40 min

SMILES	t1/2 (Liver [2])	CC50 (BEAS-2B)	selectivity ratio [3]	EC50 [4, 27]	solubility kinetic at 1.5 h [5]	solubility kinetic at 1.5 h [6]	solubility kinetic at 1.5 h [7]	EC50 [12]	inhibition [13]	further results
Cc1ccoc1C(=O)N1CCCn2nc(C(=O)Nc3ccc(F)cc3Cl)cc2C1	216 min	30000 nM	500	60 nM	–	–	–	–	–	t1/2 (Liver [1]): 4 min
Cc1ccoc1C(=O)N1CCCn2nc(C(=O)N(C)c3ccccc3)cc2C1	–	> 90000 nM	> 9	10000 nM	58 µg/mL (≈ 153 µM)	25 µg/mL (≈ 66.1 µM)	20 µg/mL (≈ 52.8 µM)	–	–	–
Cc1ccoc1C(=O)N1CCCn2nc(C(=O)Nc3ccccc3F)cc2C1	318 min	1100 nM	22	50 nM	30 µg/mL (≈ 78.5 µM)	51 µg/mL (≈ 133 µM)	75 µg/mL (≈ 196 µM)	–	–	t1/2 (Liver [8]): 11 min; t1/2 (Plasma [9]): 144 min; t1/2 (Plasma [10]): > 1440 min; t1/2 (Liver [11]): 420 min
COc1cc(N2CCCC(CO)(Cc3cccc(Cl)c3)C2)ncn1 (centres undefined)	–	–	–	–	–	–	–	130 nM	Dose-dependent effect	–
Cc1nc2ccccn2c1CN(C)C(=O)c1cc(COc2ccc(F)cc2F)on1	–	–	–	–	–	–	–	50 nM	Dose-dependent effect	–
Cn1c(=O)n(C)c2cc(Cn3cnc(-c4ccccc4)c3C3CC3)ccc21	–	–	–	–	–	–	–	170 nM	Dose-dependent effect	–
Cc1ccoc1C(=O)N1CCCn2nc(C(=O)Nc3ccccc3)cc2C1	282 min	8300 nM	40	–	63 µg/mL (≈ 173 µM)	75 µg/mL (≈ 206 µM)	74 µg/mL (≈ 203 µM)	540 nM	Dose-dependent effect	t1/2 (Liver [8]): 15 min; Drug metabolism (Liver [14]): Metabolite_Detected; t1/2 (Liver [15]): 15 min; t1/2 (Liver [16]): 15 min; inhibition [17]: Dose-dependent effect; EC50 [4]: 200 to 210 nM and 840 nM; EC50 [18]: > 20000 nM; EC50 [19]: > 20000 nM
Cc1ccoc1C(=O)N1CCCn2nc(C(=O)Cc3ccccc3)cc2C1	42 min	5500 nM	79	70 nM	18 µg/mL (≈ 49.5 µM)	18 µg/mL (≈ 49.5 µM)	< 15 µg/mL	–	–	Retention time [20]: 12.9 min; Stability (Liver [21]): Stable; Drug metabolism (Liver [22]): Metabolite_Detected; Drug metabolism (Liver [23]): Metabolite_Detected; Drug metabolism (Liver [24]): Metabolite_Detected; Drug metabolism (Liver [25]): Metabolite_Detected; t1/2 (Liver [8]): 20 min; t1/2 (Liver [15]): 20 min
Cc1ccoc1C(=O)N1CCCn2nc(C(=O)O)cc2C1	–	–	–	–	–	–	–	–	–	Drug metabolism (Liver [26]): Metabolite_Detected
COc1ccccc1NC(=O)c1cc2n(n1)CCCN(C(=O)c1occc1C)C2	–	3300 nM	11	310 nM	28 µg/mL (≈ 71 µM)	43 µg/mL (≈ 109 µM)	48 µg/mL (≈ 122 µM)	–	–	–
CC(C)c1cc(C(=O)NCc2noc(-c3cccs3)n2)n(C)n1	–	–	–	–	–	–	–	30 nM	Dose-dependent effect	–
Cc1ccc(NC(=O)c2cc3n(n2)CCCN(C(=O)c2occc2C)C3)cc1	–	30000 nM	73	410 nM	–	–	–	–	–	–
O=C(Nc1ccccc1F)c1cc2n(n1)CCCN(C(=O)c1ccco1)C2	–	3700 nM	12	320 nM	–	–	–	–	–	–
